Hits are enriched below; roughly 1.9% of the tested compounds scored in any of these assays.
Hck-Nef inh: blocks Nef-activated human Hck kinase; Recombinant Hck-YEEI plus Nef, Z-Lyte FRET kinase assay; inhibition, % at 20 µM; actives 0.68% (n = 220,000);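 active = Hck-Nef kinase inhibition above about 50%, limit read from the data; inactive = inhibition below that limit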;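 note: 0% = DMSO with Hck plus Nef and 100% = Hck alone without Nef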
RanGTP-Imp inh: inhibitors of RanGTP-importin-beta interaction, primary screen, biochemical, FRET, CFP-Ran, YFP-importin-beta, homogeneous | cell-free CFP-Ran/YFP-importin-beta FRET ratio | inhibition, % (test concentration not listed) | actives 1.1% (n = 300,000);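 active = more than half of the replicate wells show a fall in the fluorescence ratio signal beyond about 16%, limit read from the data, passing the limit was not always enough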;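 note: 0% = DMSO wells and 100% = Ran loaded with GDP instead of GTP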
Runt-CBFb FRET: blocks binding of human RUNX1 Runt domain to CBFb. actives 0.46% (n = 220,000). inhibition, % at 20 µM. Cerulean-Runt/Venus-CBFb FRET ratio 530/480, 1 h. Q01196+Q13951. AID 1496;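 active = inhibition over about 50% at 20 µM in the single-dose screen, limit read from the data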;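 note: 0% = DMSO wells and 100% = excess unlabeled CBFb competitor control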
Target sequence (Q01196 whole entry, looked up, the tested form may be a part): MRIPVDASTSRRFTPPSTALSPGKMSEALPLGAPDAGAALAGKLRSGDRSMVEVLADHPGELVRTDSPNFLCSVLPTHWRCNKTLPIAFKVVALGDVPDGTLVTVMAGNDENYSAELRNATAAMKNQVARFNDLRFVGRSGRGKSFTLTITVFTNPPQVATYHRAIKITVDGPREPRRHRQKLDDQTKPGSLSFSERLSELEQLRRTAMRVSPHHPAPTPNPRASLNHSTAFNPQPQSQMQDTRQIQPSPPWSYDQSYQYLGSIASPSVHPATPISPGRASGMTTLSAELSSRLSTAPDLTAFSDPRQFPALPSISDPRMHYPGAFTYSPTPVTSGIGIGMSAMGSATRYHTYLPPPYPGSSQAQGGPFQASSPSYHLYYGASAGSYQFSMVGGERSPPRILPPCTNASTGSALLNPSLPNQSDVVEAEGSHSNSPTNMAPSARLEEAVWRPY
Target sequence (Q13951 whole entry, looked up, the tested form may be a part): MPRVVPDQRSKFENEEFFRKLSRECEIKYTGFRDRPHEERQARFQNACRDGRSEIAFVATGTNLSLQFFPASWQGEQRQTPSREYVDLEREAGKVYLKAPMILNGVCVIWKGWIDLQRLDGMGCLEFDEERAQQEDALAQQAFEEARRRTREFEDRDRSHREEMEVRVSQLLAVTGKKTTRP
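Assay system: Cerulean-Runt domain / Medium: Tris 50 mM pH 7.5, KCl, K2SO4, 0.01% BSA / Timing: protein complex preformed 1 h, compound exposure 1 h, room temperature, dark / Measured by: FRET, excitation 422 nm, emission at 530 and 480 nm / Evaluation: loss of energy transfer signal / Control set: 5 µM unlabeled CBFb as full-inhibition high control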
Runt-SMMHC FRET: inhibitors of human RUNX1 Runt domain binding to CBFb-SMMHC. Q01196+Q13951. Cerulean-Runt/Venus-CBFb-SMMHC FRET ratio 530/480, 1 h. inhibition, % at 20 µM. actives 0.74% (n = 220,000). AID 1434;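 active = mean inhibition across duplicate retests at 20 µM reaching about 50%, limit read from the data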;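 note: 0% = DMSO wells and 100% = wells with excess untagged CBFb-SMMHC; inhibitors lower the FRET ratio by blocking Runt binding to CBFb-SMMHC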
* = called active by the depositor.

How did Oc1c(Cl)cc(Cl)cc1CNc1nc2ccccc2[nH]1 do in these assays?
RanGTP-Imp inh: -0.1

Results for CCOc1cc(/C=N/NC(=O)C(O)(c2ccccc2)c2ccccc2)ccc1OC(=O)c1ccco1 ?
RanGTP-Imp inh: 6.1

What do the screens show for `COc1ccc(-c2nnc(S/C(=C/c3ccc(Cl)cc3)C(=O)O)o2)cc1`?
Hck-Nef inh: 25.4; RanGTP-Imp inh: inconclusive; Runt-CBFb FRET: 3.0; Runt-SMMHC FRET: -4.1

Results for Cc1cccc(NS(=O)(=O)c2ccc(C(=O)N3CCCC3)cc2)c1C ?
RanGTP-Imp inh: 2.8

What do the screens show for `COC(=O)C1=CN(C(C)C)C=C(C(=O)OC)C1c1cc(Br)c(OC)c(OC)c1`?
Hck-Nef inh: 61.0*; RanGTP-Imp inh: 59.3*; Runt-CBFb FRET: 114.5*; Runt-SMMHC FRET: 75.1*

How did CCCCc1nnc(NC(=O)CSCc2cc(=O)n3cc(C)sc3n2)s1 do in these assays?
RanGTP-Imp inh: 1.1

What do the screens show for `CC(C)c1nc(SCC(=O)Nc2ccc3c(c2)OCCO3)n[nH]1`?
Hck-Nef inh: 9.6; RanGTP-Imp inh: 19.5*; Runt-CBFb FRET: -0.4; Runt-SMMHC FRET: -3.0

Results for CC(/C=C1\SC(=S)N(C(C(=O)O)c2ccccc2)C1=O)=C\c1ccccc1 (stereo unspecified) ?
Hck-Nef inh: 74.8*; RanGTP-Imp inh: 2.1; Runt-CBFb FRET: -21.6; Runt-SMMHC FRET: -23.4

What do the screens show for `CCOC(=O)c1cc(-c2csc(Nc3ccccc3Cl)n2)on1`?
Hck-Nef inh: 5.7; RanGTP-Imp inh: -1.7; Runt-CBFb FRET: -2.6; Runt-SMMHC FRET: 0.6

What do the screens show for `CCN(CC)c1ccc(/C=N/NC(=O)c2cccc(S(=O)(=O)N3CCOCC3)c2)c(O)c1`?
Hck-Nef inh: -61.7; RanGTP-Imp inh: -0.7; Runt-CBFb FRET: 20.3; Runt-SMMHC FRET: 91.9*

What do the screens show for `Cc1ccc(-c2noc(CCCc3ccccc3)n2)cc1`?
Hck-Nef inh: 0.7; RanGTP-Imp inh: 1.0; Runt-CBFb FRET: -1.3; Runt-SMMHC FRET: -10.8

How did CCc1ccc2nc(NC(=O)Cn3cnc4ccccc4c3=O)sc2c1 do in these assays?
Hck-Nef inh: 55.1*; RanGTP-Imp inh: 2.2; Runt-CBFb FRET: 4.1; Runt-SMMHC FRET: 3.1

Results for Cc1cccc(NCN2C(=O)c3ccncc3C2=O)n1 ?
Hck-Nef inh: 5.4; RanGTP-Imp inh: 19.4*; Runt-CBFb FRET: -2.2; Runt-SMMHC FRET: -0.1

What do the screens show for `c1csc(-c2ccn[nH]2)c1`?
Hck-Nef inh: -1.7; RanGTP-Imp inh: 5.3; Runt-CBFb FRET: 1.2; Runt-SMMHC FRET: -1.6

What do the screens show for `CCCc1cc(=O)oc2cc(OCC(=O)N(C)C)c(Cl)cc12`?
Hck-Nef inh: -7.0; RanGTP-Imp inh: -0.4; Runt-CBFb FRET: -0.3; Runt-SMMHC FRET: 1.6

How did COc1ccc(N=Cc2c[nH][nH]c2=O)cc1 do in these assays?
Hck-Nef inh: 2.6; RanGTP-Imp inh: -0.7; Runt-CBFb FRET: -2.3; Runt-SMMHC FRET: 1.8

Results for Cc1cc(=O)oc2c(CN3CCN(C)CC3)c(O)c(Cl)cc12 ?
Hck-Nef inh: 105.8*; RanGTP-Imp inh: 14.1; Runt-CBFb FRET: 97.2*; Runt-SMMHC FRET: 136.2*

Results for C#CCn1c(CCNC(=O)c2ccco2)nc2ccccc21 ?
RanGTP-Imp inh: 2.2

What do the screens show for `CNCC(=O)N(CC(C)C)c1c(N)n(CC(C)C)c(=O)[nH]c1=O`?
Hck-Nef inh: 1.7; RanGTP-Imp inh: 1.9; Runt-CBFb FRET: 8.0; Runt-SMMHC FRET: 55.9*

What do the screens show for `CCc1c(C)c2ccc(O)c(CN(C)C)c2oc1=O`?
Hck-Nef inh: 59.1*; RanGTP-Imp inh: 9.4; Runt-CBFb FRET: 49.5; Runt-SMMHC FRET: 130.8*

Results for COC(=O)c1ccc(NC(C)C(=O)OC)c([N+](=O)[O-])c1 (stereo unspecified) ?
Hck-Nef inh: 3.7; RanGTP-Imp inh: -0.7; Runt-CBFb FRET: -1.7; Runt-SMMHC FRET: 1.6

What do the screens show for `CCC(=O)Oc1ccc2c(c1)O/C(=C\c1ccco1)C2=O`?
Hck-Nef inh: 30.8; RanGTP-Imp inh: -20.6; Runt-CBFb FRET: -114.1; Runt-SMMHC FRET: 81.0*

What do the screens show for `CCN(CC)S(=O)(=O)c1cc(NC(=O)Cn2ncc(Cl)c(Cl)c2=O)ccc1C`?
Hck-Nef inh: 73.7*; RanGTP-Imp inh: -2.1; Runt-CBFb FRET: -2.4; Runt-SMMHC FRET: -12.8

How did CC(=O)c1ccc(/C=C/c2nc3ccccc3n2C)o1 do in these assays?
Hck-Nef inh: -27.3; RanGTP-Imp inh: -54.1; Runt-CBFb FRET: 9.3; Runt-SMMHC FRET: 81.0*

What do the screens show for `O=C(NCc1cccnc1)c1nc(-c2ccccc2)n(-c2ccccc2)n1`?
RanGTP-Imp inh: 0.8

What do the screens show for `COc1ccc(C(=O)O/N=C/c2ccc(S(=O)(=O)c3ccc(Cl)cc3)nc2)cc1`?
RanGTP-Imp inh: -0.1

Results for COc1ccc(NC(=O)C/C(C)=N/NC(=O)c2cccs2)c([N+](=O)[O-])c1 ?
RanGTP-Imp inh: 0.1

Results for Cc1ccc2nc3c(cc2c1)c(NC(=O)C(C)(C)C)nn3CC(C)C ?
RanGTP-Imp inh: 44.5*

What do the screens show for `CC(=O)n1c2c(c3ccccc31)OC(N)=C(C#N)C2c1ccc(C(C)C)cc1` (stereo unspecified)?
Hck-Nef inh: 1.7; RanGTP-Imp inh: 31.1*; Runt-CBFb FRET: -7.3; Runt-SMMHC FRET: -7.1

What do the screens show for `CC(C)(C)c1cnnn1-c1ccc(/C=N/Nc2ccc([N+](=O)[O-])cc2)cc1`?
Hck-Nef inh: 3.5; RanGTP-Imp inh: 33.8*; Runt-CBFb FRET: -27.5; Runt-SMMHC FRET: -24.0

How did Cn1/c(=N/N=C/c2ccc([N+](=O)[O-])cc2)sc2ccccc21 do in these assays?
Hck-Nef inh: -1.4; Runt-CBFb FRET: -17.2; Runt-SMMHC FRET: -67.4

Results for NC(=O)c1ccc(Oc2cccc3cccnc23)c([N+](=O)[O-])c1 ?
Hck-Nef inh: 9.0; RanGTP-Imp inh: -1.2; Runt-CBFb FRET: 36.1; Runt-SMMHC FRET: 84.6*

Results for COCCN(C(=O)CN1CCc2ccccc2C1)c1c(N)n(Cc2ccccc2)c(=O)[nH]c1=O ?
Hck-Nef inh: -0.3; RanGTP-Imp inh: 6.8; Runt-CBFb FRET: 27.1; Runt-SMMHC FRET: 74.3*

What do the screens show for `COC(=O)C1=CNC=C(C(=O)OC)C1c1ccc(C(=O)OC)cc1`?
Hck-Nef inh: 23.9; RanGTP-Imp inh: 5.5; Runt-CBFb FRET: 28.5; Runt-SMMHC FRET: 70.9*

How did COc1cc(/C=C(\C#N)C(=O)NC(C)C)cc(Cl)c1O do in these assays?
Hck-Nef inh: 16.5; RanGTP-Imp inh: -3.4; Runt-CBFb FRET: 32.9; Runt-SMMHC FRET: 63.3*

How did Cc1ccc2nc(/C(C#N)=C/c3ccccc3C(=O)O)[nH]c2c1 do in these assays?
RanGTP-Imp inh: 8.4

Source: PubChem BioAssay
